Results as given in ChEMBL document CHEMBL1255465, “Persistence of uropathogenic Escherichia coli in the face of multiple antibiotics” (Antimicrob Agents Chemother, 2010).
Calls of active or inactive are those of the source. No cut-off for these calls is given here.

What was measured:
[1] = test system: Escherichia coli; assay: Antibacterial activity against uropathogenic Escherichia coli UTI89 infected in human 5637 cells assessed as decrease in intracellular bacterial level at 250 to 300 ug/ml after 12 hrs by serial dilution method; type: functional, organism-based
How it was run: (§1)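 Confluent 5637 monolayers in triplicate infected with UTI89 (24-h static LB culture, type 1 pili) at MOI ~15 and spun 600 × g for 5 min. After 2 h: gentamicin 100 μg/ml for 2 h, then 10 μg/ml for 14 h. Then 12 h with drug at two concentrations. Cells lysed in 0.4% Triton X-100 and plated on LB agar. Titers expressed relative to 800 μg/ml gentamicin. ≥3 independent assays.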

[2] = test system: 5637; assay: Cytotoxicity against human 5637 cells assessed as mild induction of cell death by trypan blue exclusion assay; type: cell-based
How it was run: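 Integrity of 5637 cells after drug treatment assessed by 0.4% trypan blue exclusion, following a standard protocol.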

[3] = test system: 5637; assay: Cytotoxicity against human 5637 cells assessed as mild induction of cell death by LDH release assay; type: cell-based
[4] = test system: Escherichia coli; assay: Antibacterial activity against uropathogenic Escherichia coli UTI89 assessed as degradation of preexisting biofilm after 24 hrs by microscopy; type: functional, organism-based
How it was run: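 UTI89 diluted 1:100 into M9 medium and grown statically 48 h at 37°C in microtiter wells. Nonadherent cells removed, fresh M9 ± drug added for 24 h, using the higher of two tested concentrations. Viable bacteria in biofilms visualized by Live/Dead BacLight staining and microscopy.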

[5] = test system: Escherichia coli; assay: Antibacterial activity against uropathogenic Escherichia coli UTI89 infected in human 5637 cells assessed as decrease in intracellular bacterial level at 600 to 1000 ug/ml after 12 hrs by serial dilution method; type: functional, organism-based; how it was run: as §1
[6] = test system: Escherichia coli; assay: Antibacterial activity against uropathogenic Escherichia coli UTI89 assessed as inhibition of biofilm formation after 24 hrs by microtiterplate-based assay; type: functional, organism-based
How it was run: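 Biofilms of UTI89 formed for 48 h at 37°C without shaking in M9 (1:100 inoculum, triplicate wells). Fresh M9 ± drug (higher of two tested concentrations) then added for 24 h. Biomass stained with 0.1% crystal violet, solubilized in DMSO, read at A562, and expressed relative to untreated controls. Three independent experiments.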

[7] = Drug level in Escherichia coli UTI89-infected CBA/J mouse urine at 200 ug/kg, sc after 2 hrs; type: ADME, organism-based; conditions: in vivo, 0.2 mg/kg
How it was run: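 Urine was collected 2 h after dosing by gentle bladder pressure. 10-μl aliquots went onto 7-mm sterile filter discs laid on fresh UTI89 lawns on LB agar. Clearance diameters were read after 24 h at 37°C, and levels were calculated from standard curves of discs with known antibiotic concentrations.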

[8] = test system: Escherichia coli; assay: Antibacterial activity against uropathogenic Escherichia coli UTI89 infected in human 5637 cells assessed as decrease in intracellular bacterial level at 300 to 500 ug/ml after 12 hrs by serial dilution method; type: functional, organism-based
How it was run: (§2)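 UTI89 was grown 24 h static in LB (type 1 pili) and added to confluent 5637 monolayers at MOI ~15, spun 600 × g for 5 min. After 2 h at 37°C: gentamicin 100 μg/ml for 2 h, then 10 μg/ml for 14 h. Next, 12 h with antibiotic at two concentrations. Lysis in 0.4% Triton X-100, serial-dilution plating; titers relative to 800 μg/ml gentamicin. ≥3 independent assays in triplicate, mean ± SEM.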

[9] = test system: Escherichia coli; assay: Antibacterial activity against uropathogenic Escherichia coli UTI89 infected in human 5637 cells assessed as decrease in intracellular bacterial level at 800 to 1200 ug/ml after 12 hrs by serial dilution method; type: functional, organism-based; how it was run: as §2
[10] = test system: Escherichia coli; assay: Antibacterial activity against uropathogenic Escherichia coli UTI89 infected in human 5637 cells assessed as decrease in intracellular bacterial level at 200 to 300 ug/ml after 12 hrs by serial dilution method; type: functional, organism-based; how it was run: as §1
[11] = test system: Escherichia coli; assay: Antibacterial activity against uropathogenic Escherichia coli UTI89 infected in CBA/J mouse assessed as decrease in bacterial invasion into layers of urothelium at 200 ug/kg, sc administered on day 3 postinfection daily for 3 days measured on day 9 post-inoculation; type: functional, organism-based
[12] = test system: Escherichia coli; assay: Antibacterial activity against uropathogenic Escherichia coli UTI89 infected in CBA/J mouse assessed as decrease in bacterial invasion into layers of urothelium at 200 ug/kg, sc administered on day 3 postinfection daily for 3 days measured on day 9 post-inoculation in presence of Triton X-100; type: functional, organism-based
[13] = test system: Escherichia coli; assay: Antibacterial activity against uropathogenic Escherichia coli UTI89 infected in human 5637 cells assessed as decrease in intracellular bacterial level at 400 to 800 ug/ml after 12 hrs by serial dilution method; type: functional, organism-based; how it was run: as §2
[14] = test system: Escherichia coli; assay: Antibacterial activity against uropathogenic Escherichia coli UTI89 infected in CBA/J mouse assessed as decrease in bacterial load in bladder at 200 ug/kg, sc administered on day 3 postinfection daily for 3 days measured on day 9 post-inoculation; type: functional, organism-based; conditions: Urinary bladder
[15] = test system: Escherichia coli; assay: Antibacterial activity against uropathogenic Escherichia coli UTI89 isolated from urine samples of infected CBA/J mouse after 24 hrs by disk diffusion assay; type: functional, organism-based
How it was run: (§3)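 Urine collected by gentle bladder pressure 2 h after oral dosing of UTI89-infected CBA/J mice. 10 μl spotted on 7-mm filter discs, placed on fresh UTI89 lawns on LB agar. Clearance diameter measured after 24 h at 37°C. Urine drug level calculated from standard curves of discs holding known antibiotic concentrations.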

[16] = test system: Escherichia coli; conditions: UTI89, Urothelium, 2 mg/kg
[17] = test system: Escherichia coli; conditions: UTI89, Urothelium, 2 mg/kg; remark: listed apart in the source
[18] = test system: Escherichia coli; conditions: UTI89, 5637, 2 to 3 ug/ml
[19] = test system: Escherichia coli; conditions: UTI89, Urinary bladder, 2 mg/kg
[20] = test system: Escherichia coli; assay: Antibacterial activity against uropathogenic Escherichia coli UTI89 infected in human 5637 cells assessed as decrease in intracellular bacterial level at 1000 to 3000 ug/ml after 12 hrs by serial dilution method; type: functional, organism-based; how it was run: as §1
[21] = test system: Escherichia coli; assay: Antibacterial activity against uropathogenic Escherichia coli UTI89 infected in human 5637 cells assessed as decrease in intracellular bacterial level at 1000 to 2000 ug/ml after 12 hrs by serial dilution method; type: functional, organism-based; how it was run: as §1
[22] = Drug level in Escherichia coli UTI89-infected CBA/J mouse urine at 700 ug/kg, po after 2 hrs; type: ADME, organism-based; conditions: in vivo, 0.7 mg/kg; how it was run: as §3
[23] = test system: Escherichia coli; assay: Antibacterial activity against uropathogenic Escherichia coli UTI89 infected in CBA/J mouse assessed as decrease in bacterial invasion into layers of urothelium at 700 ug/kg, po administered on day 3 postinfection daily for 3 days measured on day 9 post-inoculation; type: functional, organism-based
[24] = test system: Escherichia coli; assay: Antibacterial activity against uropathogenic Escherichia coli UTI89 infected in CBA/J mouse assessed as decrease in bacterial invasion into layers of urothelium at 700 ug/kg, po administered on day 3 postinfection daily for 3 days measured on day 9 post-inoculation in presence of Triton X-100; type: functional, organism-based
[25] = test system: Escherichia coli; assay: Antibacterial activity against pGEN-GFP carrying uropathogenic Escherichia coli UTI89 isolated from bladder samples of infected CBA/J mouse assessed as decrease in growth of intracellular bacterial community at 12 ug/ml treated 6 hrs postinfection measured after 18 hrs; type: functional, organism-based
How it was run: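 Bladders from female CBA/J mice taken 6 h after transurethral inoculation with GFP(LVA)-plasmid UTI89, then halved, splayed and pinned lumen-up under Ringer solution (pH 7.4). Drug combination added at 12 and 700 μg/ml. GFP-positive IBCs counted by fluorescence stereomicroscopy at set times up to 18 h. n = 8 mice per group; Mann-Whitney U test.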

[26] = test system: Escherichia coli; assay: Antibacterial activity against uropathogenic Escherichia coli UTI89 infected in human 5637 cells assessed as decrease in intracellular bacterial level at 12 to 100 ug/ml after 12 hrs by serial dilution method; type: functional, organism-based; how it was run: as §1
[27] = test system: Escherichia coli; assay: Antibacterial activity against uropathogenic Escherichia coli UTI89 infected in CBA/J mouse assessed as decrease in bacterial load in bladder at 700 ug/kg, po administered on day 3 postinfection daily for 3 days measured on day 9 post-inoculation; type: functional, organism-based; conditions: Urinary bladder
How it was run: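 Female CBA/J mice, 7–8 weeks old, inoculated transurethrally with ~10^7 CFU UTI89 (24-h static LB culture) in 50 μl PBS. From day 3, one oral gavage daily for 3 days, 50 μl; controls given water. On day 9, bladders homogenized in PBS with 0.025% Triton X-100 and plated on LB agar for CFU. 11 mice from two experiments; Mann-Whitney U test.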

[28] = test system: Escherichia coli; assay: Antibacterial activity against uropathogenic Escherichia coli UTI89 infected in human 5637 cells assessed as decrease in intracellular bacterial level at 1200 to 1600 ug/ml after 12 hrs by serial dilution method; type: functional, organism-based; how it was run: as §1
[29] = test system: Escherichia coli; assay: Antibacterial activity against uropathogenic Escherichia coli UTI89 infected in human 5637 cells assessed as decrease in intracellular bacterial level at 400 to 700 ug/ml after 12 hrs by serial dilution method; type: functional, organism-based; how it was run: as §1

Compound	Activity [2]	Activity [3]	Activity [4]	further results
CN(C)[C@@H]1C(O)=C(C(N)=O)C(=O)[C@@]2(O)C(O)=C3C(=O)c4c(O)cccc4[C@@](C)(O)[C@H]3C[C@@H]12 [TETRACYCLINE]	Toxic	Toxic	Active	inhibition [1]: Active
CC1(C)S[C@@H]2[C@H](NC(=O)Cc3ccccc3)C(=O)N2[C@H]1C(=O)O [PENICILLIN G]	Toxic	Toxic	Active	inhibition [5]: Active; Biofilm inhibition activity [6]: Active
GENTAMICIN [listing 1 of 2 here]	Toxic	Toxic		Drug uptake [7]: 2 mg/mL
CCn1cc(C(=O)O)c(=O)c2cc(F)c(N3CCNCC3)cc21 [NORFLOXACIN]	Toxic	Toxic	Active	inhibition [8]: Active
CCn1cc(C(=O)O)c(=O)c2ccc(C)nc21 [NALIDIXIC ACID]	Toxic	Toxic	Active	inhibition [9]: Active
O=C1CN(/N=C/c2ccc([N+](=O)[O-])o2)C(=O)N1 [NITROFURANTOIN]	Toxic	Toxic	Active	inhibition [8]: Active
C[C@H]1COc2c(N3CCN(C)CC3)c(F)cc3c(=O)c(C(=O)O)cn1c23.C[C@H]1COc2c(N3CCN(C)CC3)c(F)cc3c(=O)c(C(=O)O)cn1c23.O [LEVOFLOXACIN]	Toxic	Toxic	Active	inhibition [10]: Active
GENTAMICIN [listing 2 of 2 here]			Active	inhibition [11]: inactive; inhibition [12]: Active; inhibition [13]: Active; inhibition [14]: inactive; Activity [15]: Active
O=C(O)c1cn(C2CC2)c2cc(N3CCNCC3)c(F)cc2c1=O [CIPROFLOXACIN]	Toxic	Toxic	Active	Activity [15]: Active; inhibition [16]: inactive; inhibition [17]: Active; inhibition [18]: Active; inhibition [19]: Active
NC[C@H]1O[C@H](O[C@H]2[C@H](O)[C@@H](O[C@H]3O[C@H](CO)[C@@H](O)[C@H](N)[C@H]3O)[C@H](N)C[C@@H]2N)[C@H](O)[C@@H](O)[C@@H]1O [KANAMYCIN]	Toxic	Toxic	Active	inhibition [20]: Active
NCC[C@H](O)C(=O)N[C@@H]1C[C@H](N)[C@@H](O[C@H]2O[C@H](CN)[C@@H](O)[C@H](O)[C@H]2O)[C@H](O)[C@H]1O[C@H]1O[C@H](CO)[C@@H](O)[C@H](N)[C@H]1O [AMIKACIN]	Toxic	Toxic	Active	inhibition [21]: Active
C[C@@H]1CN(c2c(F)c(N)c3c(=O)c(C(=O)O)cn(C4CC4)c3c2F)C[C@H](C)N1 [SPARFLOXACIN]	Toxic	Toxic	Active	Drug uptake [22]: 0.3 µg/mL; inhibition [23]: inactive; inhibition [24]: Active; inhibition [25]: Active; inhibition [26]: Active; Biofilm inhibition activity [6]: Active; inhibition [27]: Active; Activity [15]: Active
CCOc1ccc2ccccc2c1C(=O)N[C@@H]1C(=O)N2[C@@H]1SC(C)(C)[C@@H]2C(=O)O [NAFCILLIN]	Toxic	Toxic	Active	inhibition [28]: Active
CC1COc2c(N3CCN(C)CC3)c(F)cc3c(=O)c(C(=O)O)cn1c23 (centres undefined) [OFLOXACIN]	Toxic	Toxic	Active	inhibition [29]: Active
CC1=C(C(=O)O)N2C(=O)[C@@H](NC(=O)[C@H](N)c3ccc(O)cc3)[C@H]2SC1 [CEFADROXIL]	Toxic	Toxic	Active	inhibition [28]: Active; Biofilm inhibition activity [6]: Active
